# From ChEMBL document CHEMBL3400013, “Synthesis and biological activity evaluation of hydrazone derivatives based on a Tröger's base skeleton” (Bioorg Med Chem, 2015)
# pIC50: −log10 of the molar value. Activity calls are given as the source filed them. The rule behind the calls is not given here.
# Columns and labels:
# [1] = tested on: BJ; experiment: Selectivity index, ratio of IC50 for human BJ cells to IC50 for human CCRF-CEM cells; assay type: functional; details: pooled result: one value given for 2 cell lines, strains, targets or settings
# [2] = Metal chelating activity of the compound assessed as formation of Mg2+ complex by UV-vis spectrometry; assay type: physicochemical
# [3] = tested on: Pseudomonas aeruginosa; experiment: Antimicrobial activity against Pseudomonas aeruginosa CCM 395 up to 200 uM after 24 to 48 hrs by broth microdilution method; assay type: functional, organism-based
# [4] = tested on: CCRF-CEM; experiment: Cell cycle arrest in human CCRF-CEM cells assessed as accumulation at G0/G1 phase at IC50 after 24 hrs by propidium iodide staining-based flow cytometry; assay type: functional
# Summary of the method: (§1)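 Cells were then fixed in 70% ethanol, washed in hypotonic citrate buffer, treated with RNase (50 µg/mL) and stained with propidium iodide. Flow cytometry used a 488 nm laser. Apoptosis was scored as the percentage of particles with propidium content below G0/G1.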
# [5] = tested on: Escherichia coli; experiment: Antimicrobial activity against Escherichia coli CCM 3954 up to 200 uM after 24 to 48 hrs by broth microdilution method; assay type: functional, organism-based
# [6] = tested on: CCRF-CEM; experiment: Cell cycle arrest in human CCRF-CEM cells assessed as accumulation at S phase at 5 times IC50 after 24 hrs by propidium iodide staining-based flow cytometry; assay type: functional; summary of the method: as §1
# [7] = tested on: CCRF-CEM; experiment: Cell cycle arrest in human CCRF-CEM cells assessed as accumulation at G0/G1 phase at 5 times IC50 after 24 hrs by propidium iodide staining-based flow cytometry; assay type: functional; summary of the method: as §1
# [8] = Metal chelating activity of the compound assessed as formation of Cr3+ complex by UV-vis spectrometry; assay type: physicochemical
# [9] = tested on: CCRF-CEM; experiment: Induction of apoptosis in human CCRF-CEM cells assessed as inhibition of RNA synthesis at IC50 after 24 hrs by propidium iodide/BrU staining by flow cytometry; assay type: functional; design: scale not given: the % may be the effect or the level left
# [10] = tested on: Nucleic Acid; experiment: Binding affinity to DNA (unknown origin) assessed as DNA intercalation by UV-visible spectrophotometry in presence of Fe3+; assay type: nucleic-acid assay
# [11] = tested on: Candida tropicalis; experiment: Antifungal activity against Candida tropicalis up to 200 uM after 24 to 48 hrs by broth microdilution method; assay type: functional, organism-based
# [12] = Metal chelating activity of the compound assessed as formation of Co2+ complex by UV-vis spectrometry; assay type: physicochemical
# [13] = Cytostatic activity against human K562-TAX cells after 72 hrs by MTT assay; assay type: functional, cell-based
# Summary of the method: (§2)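 Cells were seeded at 25,000–30,000 per well and pre-incubated for 24 h at 37°C in 5% CO2. Four-fold compound dilutions were added in duplicate and incubated for 72 h. MTT was added for 1–4 h, and formazan was dissolved in 10% aq SDS (pH 5.5) overnight at 37°C. OD was read at 540 nm. IC50 came from dose-response curves, mean ± SD of eight independent experiments.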
# [14] = tested on: Candida albicans; experiment: Antifungal activity against Candida albicans up to 200 uM after 24 to 48 hrs by broth microdilution method; assay type: functional, organism-based
# [15] = tested on: Nucleic Acid; experiment: Binding affinity to DNA (unknown origin) assessed as DNA intercalation by UV-visible spectrophotometry in presence of Ni2+; assay type: nucleic-acid assay
# [16] = tested on: Nucleic Acid; experiment: Binding affinity to DNA (unknown origin) assessed as DNA intercalation by UV-visible spectrophotometry in presence of Cu2+; assay type: nucleic-acid assay
# [17] = tested on: Staphylococcus aureus; experiment: Antimicrobial activity against methicillin-resistant Staphylococcus aureus MRSA 4591 up to 200 uM after 24 to 48 hrs by broth microdilution method; assay type: functional, organism-based
# [18] = Metal chelating activity of the compound assessed as formation of Ca2+ complex by UV-vis spectrometry; assay type: physicochemical
# [19] = tested on: Pseudomonas aeruginosa; experiment: Antimicrobial activity against multidrug-resistant Pseudomonas aeruginosa A/16575 up to 200 uM after 24 to 48 hrs by broth microdilution method; assay type: functional, organism-based
# [20] = tested on: Nucleic Acid; experiment: Binding affinity to DNA (unknown origin) assessed as DNA intercalation by UV-visible spectrophotometry in presence of Zn2+; assay type: nucleic-acid assay
# [21] = tested on: Staphylococcus haemolyticus; experiment: Antimicrobial activity against methicillin-resistant Staphylococcus haemolyticus A1/16568 up to 200 uM after 24 to 48 hrs by broth microdilution method; assay type: functional, organism-based
# [22] = tested on: BJ; experiment: Selectivity index, ratio of IC50 for human BJ cells to IC50 for human K562-TAX cells; assay type: functional
# [23] = tested on: A549; experiment: Selectivity index, ratio of IC50 for human BJ cells to IC50 for human A549 cells; assay type: functional
# [24] = Metal chelating activity of the compound assessed as formation of Cu2+ complex by UV-vis spectrometry; assay type: physicochemical
# [25] = Cytostatic activity against human CEM-DNR cells after 72 hrs by MTT assay; assay type: functional, cell-based; summary of the method: as §2
# [26] = Cytostatic activity against human HCT116 cells after 72 hrs by MTT assay; assay type: functional, cell-based; details: HCT-116, 72 h; summary of the method: as §2
# [27] = tested on: Candida parapsilosis; experiment: Antifungal activity against Candida parapsilosis up to 200 uM after 24 to 48 hrs by broth microdilution method; assay type: functional, organism-based
# [28] = tested on: Escherichia coli; experiment: Antimicrobial activity against multidrug-resistant Escherichia coli C/16702 up to 200 uM after 24 to 48 hrs by broth microdilution method; assay type: functional, organism-based
# [29] = tested on: BJ; experiment: Selectivity index, ratio of IC50 for human BJ cells to IC50 for human p53-/- HCT116 cells; assay type: functional
# [30] = tested on: CCRF-CEM; experiment: Cell cycle arrest in human CCRF-CEM cells assessed as accumulation at S phase at IC50 after 24 hrs by propidium iodide staining-based flow cytometry; assay type: functional; summary of the method: as §1
# [31] = tested on: K562; experiment: Selectivity index, ratio of IC50 for human MRC5 cells to IC50 for human K562 cells; assay type: functional
# [32] = Metal chelating activity of the compound assessed as formation of Fe2+ complex by UV-vis spectrometry; assay type: physicochemical
# [33] = tested on: CCRF-CEM; experiment: Induction of apoptosis in human CCRF-CEM cells assessed as apoptotic cells at IC50 after 24 hrs by propidium iodide staining-based flow cytometry; assay type: functional; summary of the method: as §1
# [34] = tested on: HCT-116; experiment: Selectivity index, ratio of IC50 for human MRC5 cells to IC50 for human HCT116 cells; assay type: functional
# [35] = Metal chelating activity of the compound assessed as formation of Ni2+ complex by UV-vis spectrometry; assay type: physicochemical
# [36] = tested on: CCRF-CEM; experiment: Cytostatic activity against human CCRF-CEM cells after 72 hrs by MTT assay; assay type: functional, cell-based; summary of the method: as §2
# [37] = Cytostatic activity against human p53-/- HCT116 cells after 72 hrs by MTT assay; assay type: functional, cell-based; details: HCT-116, 72 h; summary of the method: as §2
# [38] = tested on: Enterococcus faecalis; experiment: Antimicrobial activity against Enterococcus faecalis CCM 4224 up to 200 uM after 24 to 48 hrs by broth microdilution method; assay type: functional, organism-based
# [39] = tested on: BJ; experiment: Selectivity index, ratio of IC50 for human BJ cells to IC50 for human K562 cells; assay type: functional
# [40] = tested on: CCRF-CEM; experiment: Induction of apoptosis in human CCRF-CEM cells assessed as mitotic cells at 5 times IC50 after 24 hrs by pH3Ser10+ labeling-based flow cytometry; assay type: functional
# [41] = tested on: Staphylococcus aureus; experiment: Antimicrobial activity against Staphylococcus aureus CCM 3953 up to 200 uM after 24 to 48 hrs by broth microdilution method; assay type: functional, organism-based
# [42] = tested on: BJ; experiment: Selectivity index, ratio of IC50 for human BJ cells to IC50 for human HCT116 cells; assay type: functional
# [43] = tested on: MRC5; experiment: Cytostatic activity against human MRC5 cells after 72 hrs by MTT assay; assay type: ADME, cell-based; details: MRC5, 72 h; summary of the method: as §2
# [44] = tested on: K562; experiment: Cytostatic activity against human K562 cells after 72 hrs by MTT assay; assay type: functional, cell-based; details: K562, 72 h; summary of the method: as §2
compound,measurement,setting,value
O=C(N/N=C/c1cc(F)ccc1O)c1ccc2c3c(ccc2c1)N1Cc2c(ccc4cc(C(=O)N/N=C/c5cc(F)ccc5O)ccc24)N(C3)C1,Ratio IC50,[1],26.3
same,Activity,[2],Not Active
same,Activity,[3],inactive
same,Activity,[4],31.5%
same,Activity,[5],inactive
same,Activity,[6],42.41%
same,Activity,[7],41.1%
same,Activity,[8],Not Active
same,Activity,[9],63.13%
same,Activity,[10],Active
same,Activity,[11],inactive
same,Activity,[12],Active
same,pIC50,[13],5.63
same,Activity,[14],inactive
same,Activity,[15],Active
same,Activity,[16],Active
same,Activity,[17],inactive
same,Activity,[18],Not Active
same,Activity,[19],inactive
same,Activity,[20],Active
same,Activity,[21],inactive
same,Ratio IC50,[22],17.6
same,Ratio IC50,[23],33.6
same,Activity,[24],Active
same,pIC50,[25],5.37
same,pIC50,[26],6.19
same,Activity,[27],inactive
same,Activity,[28],inactive
same,Ratio IC50,[29],51
same,Activity,[30],55.45%
same,Ratio IC50,[31],18.1
same,Activity,[32],Not Active
same,Activity,[33],40.42%
same,Ratio IC50,[34],64.9
same,Activity,[35],Active
same,pIC50,[36],5.80
same,pIC50,[37],6.09
same,Activity,[38],inactive
same,Ratio IC50,[39],18.1
same,Activity,[40],0.15%
same,Activity,[41],inactive
same,Ratio IC50,[42],64.9
same,pIC50,[43],4.54
same,pIC50,[44],5.64
Cc1ccc(O)c(/C=N/NC(=O)c2ccc3c4c(ccc3c2)N2Cc3c(ccc5cc(C(=O)N/N=C/c6cc(C)ccc6O)ccc35)N(C4)C2)c1,Ratio IC50,[1],0.8
same,Activity,[2],Not Active
same,Activity,[3],inactive
same,Activity,[4],40.52%
same,Activity,[5],inactive
same,Activity,[6],46.78%
same,Activity,[7],38.43%
same,Activity,[8],Not Active
same,Activity,[9],33.57%
same,Activity,[10],Active
same,Activity,[11],inactive
same,Activity,[12],Active
same,pIC50,[13],5.94
same,Activity,[14],inactive
same,Activity,[15],Active
same,Activity,[16],Active
same,Activity,[17],inactive
same,Activity,[18],Not Active
same,Activity,[19],inactive
same,Activity,[20],Active
same,Activity,[21],inactive
same,Ratio IC50,[22],0.4
same,Ratio IC50,[23],0.9
same,Activity,[24],Active
same,pIC50,[25],5.27
same,pIC50,[26],6.21
same,Activity,[27],inactive
same,Activity,[28],inactive
same,Ratio IC50,[29],1.1
same,Activity,[30],44.83%
same,Ratio IC50,[31],0.5
same,Activity,[32],Not Active
same,Activity,[33],14.09%
same,Ratio IC50,[34],0.8
same,Activity,[35],Active
same,pIC50,[36],6.24
same,pIC50,[37],6.35
same,Activity,[38],inactive
same,Ratio IC50,[39],0.5
same,Activity,[40],0.22%
same,Activity,[41],inactive
same,Ratio IC50,[42],0.8
same,pIC50,[43],6.57
same,pIC50,[44],6.05
